In ChEMBL document CHEMBL5030505, “Assessment of NR4A Ligands That Directly Bind and Modulate the Orphan Nuclear Receptor Nurr1” (J Med Chem, 2020):
Activity calls are given as the source filed them. No cut-off for these calls is given here.

Key:
Assay type in all cases: cell-based
[1] = target: Nuclear receptor subfamily 4 group A member 2 (Homo sapiens) (UniProt P43354); test: Modulation of full length human Nurr1 expressed in HEK293T cells co-transfected with RXRalpha and luciferase reporter plasmid harboring NBRE response element assessed as decrease in luciferase activity at 0.244 to 15.63 uM incubated for 18 by luciferase reporter gene assay; settings: filed as modulator, dose 0.244-15.63 µM, time 18.0 hrs
Sequence of Nuclear receptor subfamily 4 group A member 2 (Homo sapiens) (P43354 whole entry): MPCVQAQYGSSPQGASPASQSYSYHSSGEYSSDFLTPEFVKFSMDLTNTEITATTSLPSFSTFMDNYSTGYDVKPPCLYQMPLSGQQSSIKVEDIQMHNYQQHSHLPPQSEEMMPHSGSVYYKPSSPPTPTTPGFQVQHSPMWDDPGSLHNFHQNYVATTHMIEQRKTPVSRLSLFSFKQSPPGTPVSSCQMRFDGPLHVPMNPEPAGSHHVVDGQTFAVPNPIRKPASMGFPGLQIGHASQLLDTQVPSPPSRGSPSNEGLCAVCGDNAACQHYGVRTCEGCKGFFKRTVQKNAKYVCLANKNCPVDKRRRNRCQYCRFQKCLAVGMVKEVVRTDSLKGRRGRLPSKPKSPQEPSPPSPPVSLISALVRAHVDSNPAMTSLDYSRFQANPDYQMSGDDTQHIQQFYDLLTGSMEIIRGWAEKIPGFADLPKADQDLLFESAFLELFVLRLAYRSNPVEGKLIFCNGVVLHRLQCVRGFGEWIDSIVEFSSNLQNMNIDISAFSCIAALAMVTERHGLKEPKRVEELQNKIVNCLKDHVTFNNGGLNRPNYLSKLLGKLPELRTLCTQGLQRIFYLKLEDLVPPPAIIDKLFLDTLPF
Method in brief: (§1)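 Full-length Nurr1 plasmid, alone (2 μg) or 1 μg plus full-length RXRα (1 μg), cotransfected with 3xNBRE- or 3xNurRE-luciferase reporter (6 μg) using Lipofectamine 2000, 18 h. Cells replated at 10,000/well for 4 h. Four ligand concentrations, or vehicle (water, ethanol or DMSO), added in quadruplicate for 18 h. Luciferase read. Fold change vs vehicle, mean ± s.e.m., one-way ANOVA vs vehicle.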

[2] = target: Nuclear receptor subfamily 4 group A member 2 (Homo sapiens) (UniProt P43354); test: Modulation of full length human Nurr1 expressed in HEK293T cells co-transfected with luciferase reporter plasmid harboring NBRE response element assessed as decrease in luciferase activity at 0.244 to 15.63 uM incubated for 18 by luciferase reporter gene assay; settings: filed as modulator, dose 0.244-15.63 µM, time 18.0 hrs; method in brief: as §1
[3] = target: Nuclear receptor subfamily 4 group A member 2 (Homo sapiens) (UniProt P43354); test: Modulation of full length human Nurr1 expressed in SKNBE(2) cells co-transfected with luciferase reporter plasmid harboring NBRE response element assessed as decrease in luciferase activity at 0.244 to 15.63 uM incubated for 18 by luciferase reporter gene assay; settings: SKNBE2, filed as modulator, dose 0.244-15.63 µM, time 18.0 hrs
Method in brief: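 Transfection of SK-N-BE(2)-C cells (1:1 EMEM/F12, 10% FBS, 37°C, 5% CO2) used full-length Nurr1 alone (2 μg, no RXRα) with 3xNBRE- or 3xNurRE-luciferase reporter (6 μg) for 18 h. Cells were replated at 10,000/well for 4 h, then exposed to ligand or vehicle in quadruplicate for 18 h. Luminescence was expressed as fold over vehicle, as mean ± s.e.m. (n=4) from 2 independent experiments, one-way ANOVA against vehicle.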

HEK293T = test: Modulation of Gal4-fused VP16 expressed in HEK293T cells co-transfected with UAS repoter gene assessed as decrease in luciferase activity at 0.244 to 15.63 uM incubated for 18 hrs by luciferase reporter gene assay; settings: Human alphaherpesvirus 2, filed as modulator, dose 0.244-15.63 µM
Method in brief: (§2)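 Cells in 10-cm dishes were transfected with Gal4-VP16 expression plasmid (2 μg) plus 5xUAS-luciferase reporter (2 μg) for 18 h. They were replated at 10,000 cells/well for 4 h, then given ligand or vehicle (water, ethanol or DMSO) in quadruplicate for 18 h. Luciferase was read with Britelite Plus. Fold change is versus vehicle-treated cells, with one-way ANOVA versus vehicle.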

SKNBE2 = test: Modulation of Gal4-fused VP16 expressed in SKNBE(2) cells co-transfected with UAS repoter gene assessed as decrease in luciferase activity at 0.244 to 15.63 uM incubated for 18 hrs by luciferase reporter gene assay; settings: Human alphaherpesvirus 2, filed as modulator, dose 0.244-15.63 µM; method in brief: as §2
PC-12 [4] = test: Cytotoxicity against rat PC-12 cells assessed as reduction in cell viability at 0.244 to 15.63 microM incubated for 18 hrs by Cell titer-glo assay; settings: pc-12, 18 h, dose 0.244-15.63 µM
Method in brief: (§3)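 Cells seeded at 1.5 million per 10-cm dish. Next day they were replated at 10,000 cells/well and rested 4 h. Ligand or vehicle (water, ethanol or DMSO, by ligand) was added in dose-response format in quadruplicate. After 18 h, viability was read by CellTiter-Glo luminescence. Data are mean ± s.e.m., generally representative of 2 independent experiments. One-way ANOVA versus vehicle.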

SK-N-BE(2) = test: Cytotoxicity against human SKNBE2 cells assessed as reduction in cell viability at 0.244 to 15.63 uM incubated for 18 hrs by Cell titer-glo assay; settings: dose 0.244-15.63 µM; method in brief: as §3
[5] = target: Nuclear receptor subfamily 4 group A member 2 (Homo sapiens) (UniProt P43354); test: Modulation of full length human Nurr1 expressed in SKNBE(2) cells co-transfected with RXRalpha and luciferase reporter plasmid harboring NurRE response element assessed as decrease in luciferase activity at 0.244 to 15.63 uM incubated for 18 by luciferase reporter gene assay; settings: SKNBE2, filed as modulator, dose 0.244-15.63 µM, time 18.0 hrs
Method in brief: (§4)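 SK-N-BE(2)-C cells were kept in 1:1 EMEM/F12 with 10% FBS at 37°C and 5% CO2. They were cotransfected with full-length Nurr1 (1 μg), full-length RXRα (1 μg) and 3xNBRE- or 3xNurRE-luc reporter (6 μg) for 18 h, replated at 10,000 cells/well for 4 h, and then treated with ligand or vehicle in quadruplicate for 18 h. The readout was luciferase luminescence as fold over vehicle, reported as mean ± s.e.m. (n=4) from 2 independent experiments, one-way ANOVA.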

[6] = target: Nuclear receptor subfamily 4 group A member 2 (Homo sapiens) (UniProt P43354); test: Modulation of full length human Nurr1 expressed in HEK293T cells co-transfected with luciferase reporter plasmid harboring NurRE response element assessed as decrease in luciferase activity at 0.244 to 15.63 uM incubated for 18 by luciferase reporter gene assay; settings: filed as modulator, dose 0.244-15.63 µM, time 18.0 hrs; method in brief: as §1
[7] = target: Nuclear receptor subfamily 4 group A member 2 (Homo sapiens) (UniProt P43354); test: Modulation of full length human Nurr1 expressed in SKNBE(2) cells co-transfected with luciferase reporter plasmid harboring NurRE response element assessed as decrease in luciferase activity at 0.244 to 15.63 uM incubated for 18 by luciferase reporter gene assay; settings: SKNBE2, filed as modulator, dose 0.244-15.63 µM, time 18.0 hrs
[8] = target: Nuclear receptor subfamily 4 group A member 2 (Homo sapiens) (UniProt P43354); test: Modulation of full length human Nurr1 expressed in SKNBE(2) cells co-transfected with RXRalpha and luciferase reporter plasmid harboring NBRE response element assessed as decrease in luciferase activity at 0.244 to 15.63 uM incubated for 18 by luciferase reporter gene assay; settings: SKNBE2, filed as modulator, dose 0.244-15.63 µM, time 18.0 hrs; method in brief: as §4
[9] = target: Nuclear receptor subfamily 4 group A member 2 (Homo sapiens) (UniProt P43354); test: Modulation of full length human Nurr1 expressed in PC12 cells co-transfected with luciferase reporter plasmid harboring NurRE response element assessed as decrease in luciferase activity at 0.244 to 15.63 uM incubated for 18 by luciferase reporter gene assay; settings: PC-12, filed as modulator, dose 0.244-15.63 µM, time 18.0 hrs
Method in brief: (§5)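 Here PC12 cells (FK-12 medium, 15% horse serum, 2.5% FBS, 37°C, 5% CO2) received full-length Nurr1 (2 μg) without RXRα, plus 3xNBRE- or 3xNurRE-luciferase reporter (6 μg), for 18 h. Cells were replated at 10,000/well for 4 h, then treated with ligand or vehicle in quadruplicate for 18 h. Luciferase luminescence was normalized to vehicle-treated cells. Results are mean ± s.e.m. (n=4) from 2 independent experiments, with one-way ANOVA against vehicle.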

HEK-293T = test: Cytotoxicity against human HEK293T cells assessed as reduction in cell viability at 0.244 to 15.63 microM incubated for 18 hrs by Cell titer-glo assay; settings: dose 0.244-15.63 µM; method in brief: as §3
[10] = target: Nuclear receptor subfamily 4 group A member 2 (Homo sapiens) (UniProt P43354); test: Modulation of full length human Nurr1 expressed in HEK293T cells co-transfected with RXRalpha and luciferase reporter plasmid harboring NurRE response element assessed as decrease in luciferase activity at 0.244 to 15.63 uM incubated for 18 by luciferase reporter gene assay; settings: filed as modulator, dose 0.244-15.63 µM, time 18.0 hrs; method in brief: as §1
PC-12 [11] = test: Modulation of Gal4-fused VP16 expressed in PC12 cells co-transfected with UAS repoter gene assessed as decrease in luciferase activity at 0.244 to 15.63 uM incubated for 18 hrs by luciferase reporter gene assay; settings: Human alphaherpesvirus 2, filed as modulator, dose 0.244-15.63 µM; method in brief: as §2
[12] = target: Nuclear receptor subfamily 4 group A member 2 (Homo sapiens) (UniProt P43354); test: Modulation of full length human Nurr1 expressed in HEK293T cells co-transfected with luciferase reporter plasmid harboring NurRE response element at 0.244 to 15.63 uM incubated for 18 by luciferase reporter gene assay; settings: dose 0.244-15.63 µM, time 18.0 hrs; method in brief: as §1
[13] = target: Nuclear receptor subfamily 4 group A member 2 (Homo sapiens) (UniProt P43354); test: Modulation of full length human Nurr1 expressed in HEK293T cells co-transfected with RXRalpha and luciferase reporter plasmid harboring NBRE response element at 0.244 to 15.63 uM incubated for 18 by luciferase reporter gene assay; settings: dose 0.244-15.63 µM, time 18.0 hrs; method in brief: as §1
[14] = target: Nuclear receptor subfamily 4 group A member 2 (Homo sapiens) (UniProt P43354); test: Modulation of full length human Nurr1 expressed in SKNBE(2) cells co-transfected with luciferase reporter plasmid harboring NurRE response element at 0.244 to 15.63 uM incubated for 18 by luciferase reporter gene assay; settings: SKNBE2, dose 0.244-15.63 µM, time 18.0 hrs
[15] = target: Nuclear receptor subfamily 4 group A member 2 (Homo sapiens) (UniProt P43354); test: Modulation of full length human Nurr1 expressed in PC12 cells co-transfected with RXRalpha and luciferase reporter plasmid harboring NurRE response element at 0.244 to 15.63 uM incubated for 18 by luciferase reporter gene assay; settings: PC-12, dose 0.244-15.63 µM, time 18.0 hrs
Method in brief: (§6)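 PC12 cells were grown at 37°C and 5% CO2 in […] medium with 15% horse serum and 2.5% FBS. They were transfected with full-length Nurr1 (1 μg) plus full-length RXRα (1 μg) and 3xNBRE- or 3xNurRE-luciferase reporter (6 μg) for 18 h, then replated at 10,000 cells/well for 4 h. Ligand or vehicle (water, ethanol or DMSO) was added in quadruplicate for 18 h. Luminescence was read as fold change over vehicle. Results are mean ± s.e.m., n=4, from 2 independent experiments, analysed by one-way ANOVA against vehicle.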

[16] = target: Nuclear receptor subfamily 4 group A member 2 (Homo sapiens) (UniProt P43354); test: Modulation of full length human Nurr1 expressed in HEK293T cells co-transfected with RXRalpha and luciferase reporter plasmid harboring NurRE response element at 0.244 to 15.63 uM incubated for 18 by luciferase reporter gene assay; settings: dose 0.244-15.63 µM, time 18.0 hrs; method in brief: as §1
[17] = target: Nuclear receptor subfamily 4 group A member 2 (Homo sapiens) (UniProt P43354); test: Modulation of full length human Nurr1 expressed in SKNBE(2) cells co-transfected with RXRalpha and luciferase reporter plasmid harboring NBRE response element at 0.244 to 15.63 uM incubated for 18 by luciferase reporter gene assay; settings: SKNBE2, dose 0.244-15.63 µM; method in brief: as §4
[18] = target: Nuclear receptor subfamily 4 group A member 2 (Homo sapiens) (UniProt P43354); test: Modulation of full length human Nurr1 expressed in HEK293T cells co-transfected with luciferase reporter plasmid harboring NBRE response element at 0.244 to 15.63 uM incubated for 18 by luciferase reporter gene assay; settings: dose 0.244-15.63 µM, time 18.0 hrs; method in brief: as §1
[19] = target: Nuclear receptor subfamily 4 group A member 2 (Homo sapiens) (UniProt P43354); test: Modulation of full length human Nurr1 expressed in SKNBE(2) cells co-transfected with RXRalpha and luciferase reporter plasmid harboring NurRE response element at 0.244 to 15.63 uM incubated for 18 by luciferase reporter gene assay; settings: SKNBE2, dose 0.244-15.63 µM, time 18.0 hrs; method in brief: as §4
[20] = target: Nuclear receptor subfamily 4 group A member 2 (Homo sapiens) (UniProt P43354); test: Modulation of full length human Nurr1 expressed in SKNBE(2) cells co-transfected with luciferase reporter plasmid harboring NBRE response element at 0.244 to 15.63 uM incubated for 18 by luciferase reporter gene assay; settings: SKNBE2, dose 0.244-15.63 µM
[21] = target: Nuclear receptor subfamily 4 group A member 2 (Homo sapiens) (UniProt P43354); test: Modulation of full length human Nurr1 expressed in PC12 cells co-transfected with luciferase reporter plasmid harboring NurRE response element at 0.244 to 15.63 uM incubated for 18 by luciferase reporter gene assay; settings: PC-12, dose 0.244-15.63 µM; method in brief: as §5
[22] = target: Nuclear receptor subfamily 4 group A member 2 (Homo sapiens) (UniProt P43354); test: Modulation of full length human Nurr1 expressed in PC12 cells co-transfected with RXRalpha and luciferase reporter plasmid harboring NBRE response element at 0.244 to 15.63 uM incubated for 18 by luciferase reporter gene assay; settings: PC-12, dose 0.244-15.63 µM, time 18.0 hrs; method in brief: as §6
[23] = target: Nuclear receptor subfamily 4 group A member 2 (Homo sapiens) (UniProt P43354); test: Modulation of full length human Nurr1 expressed in PC12 cells co-transfected with luciferase reporter plasmid harboring NBRE response element at 0.244 to 15.63 uM incubated for 18 by luciferase reporter gene assay; settings: PC-12, dose 0.244-15.63 µM, time 18.0 hrs; method in brief: as §5

Structure (SMILES): C=C1C(=O)O[C@@H]2C[C@@]3(C)CCCC(=C)[C@@H]3C[C@H]12 [ISOALANTOLACTONE]
- Activity [1]: Active
- Activity [2]: Active
- Activity [3]: Active
- Activity (HEK293T): Active
- Activity (SKNBE2): Active
- Activity (PC-12 [4]): Toxic
- Activity (SK-N-BE(2)): Toxic
- Activity [5]: Active
- Activity [6]: Active
- Activity [7]: Active
- Activity [8]: Active
- Activity [9]: Active
- Activity (HEK-293T): Toxic
- Activity [10]: Active
- Activity (PC-12 [11]): Active

Structure (SMILES): CCCCCCCC(=O)c1cc(OC)c(OC)c(OC)c1CC(=O)OCC
- Activity [12]: inactive
- Activity (HEK293T): Active
- Activity [13]: inactive
- Activity [14]: inactive
- Activity [15]: inactive
- Activity (SKNBE2): Active
- Activity [16]: inactive
- Activity [17]: inactive
- Activity [18]: inactive
- Activity (PC-12 [4]): Toxic
- Activity (SK-N-BE(2)): Toxic
- Activity [19]: inactive
- Activity [20]: inactive
- Activity [21]: inactive
- Activity (HEK-293T): Toxic
- Activity (PC-12 [11]): Active
- Activity [22]: inactive
- Activity [23]: inactive
